{"source": "paper PMC7004556", "about": "(Cancer Science, 2020)", "key": {"FGFR pathway": {"system": "FGFR pathway", "test": "Pharmacodynamic markers of FGFR pathway inhibition", "type": "in vivo, human", "conditions": "QD", "in_short": "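Blood was drawn before dosing in cycles 0, 1 and later odd cycles, and after the cycle 0 dose on days 1-4. FGF23 was measured by solid-phase sandwich ELISA (mouse anti-human FGF23 capture, peroxidase-conjugated mouse anti-human FGF23 detection, colorimetric). 1,25-(OH)2-vitamin D was measured by double-antibody RIA (sheep antibody 16-18 h, 125I tracer, cellulose-conjugated donkey anti-sheep IgG, γ-counting). Serum phosphate was also tracked.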"}, "[1]": {"system": "patients with advanced solid tumors", "test": "Phase I dose escalation: safety and tolerability", "type": "in vivo, human", "in_short": "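Patients received a single 1 mg oral dose on cycle 0 day 1, then a washout on days 2-7. Oral once-daily dosing followed in 28-day cycles from day 8-10. Doses were escalated by mTPI design (target DLT rate 25% ± 5%). DLTs were assessed over cycles 0-1 against predefined haematological, non-haematological, calcification and hyperphosphataemia criteria. AEs were coded by MedDRA v20.1 and graded by CTCAE v4.03.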"}, "[2]": {"system": "tumors harboring FGFR abnormalities", "conditions": "mice with tumors metastasized to the lung; cited from earlier work"}, "advanced solid tumors": {"system": "advanced solid tumors", "test": "Antitumor activity by RECIST v1.1 in phase I", "type": "in vivo, human", "in_short": "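Tumours assessed by CT and/or MRI per RECIST v1.1 at screening, every 8 weeks from cycle 1 day 1, and at discontinuation. Oral once-daily dosing ran in 28-day cycles. Best overall response was scored in patients with ≥1 RECIST target lesion. The efficacy set covered treated patients with a baseline and ≥1 post-baseline assessment.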"}}, "note": "Entries after “also recorded” stand apart in the source; their conditions may differ."}
{"smiles": "CNC(=O)n1ccc2cc(Oc3ccnc(NC(=O)c4ccc(C5CCN(CCO)CC5)cc4)c3)c(OCCOC)cc21", "note": "[E7090]", "values": [{"measurement": "Doses with sufficient FGFR pathway inhibition", "setting": "FGFR pathway", "value": "≥ 100", "unit": "mg"}, {"measurement": "Dose‐limiting toxicity (DLT)", "setting": "[1]; 1 mg QD to 140 mg QD, cycle 0‐cycle 1", "value": "No DLT was observed; also recorded: no DLT were reported"}, {"measurement": "ALT increased, treatment‐related TEAE", "setting": "[1]; 60 mg (n = 3), any grade", "value": "1 (33.3) n (%)"}, {"measurement": "Anemia, treatment‐related TEAE", "setting": "[1]; 60 mg (n = 3), any grade", "value": "1 (33.3) n (%)"}, {"measurement": "Blood creatinine increased, treatment‐related TEAE", "setting": "[1]; 60 mg (n = 3), any grade", "value": "2 (66.7) n (%)"}, {"measurement": "Diarrhea, treatment‐related TEAE", "setting": "[1]; 60 mg (n = 3), any grade", "value": "2 (66.7) n (%)"}, {"measurement": "Lipase increased, treatment‐related TEAE", "setting": "[1]; 60 mg (n = 3), any grade", "value": "1 (33.3) n (%)"}, {"measurement": "Nausea, treatment‐related TEAE", "setting": "[1]; 60 mg (n = 3), any grade", "value": "1 (33.3) n (%)"}, {"measurement": "PPE syndrome, treatment‐related TEAE", "setting": "[1]; 60 mg (n = 3), any grade", "value": "1 (33.3) n (%)"}, {"measurement": "Vomiting, treatment‐related TEAE", "setting": "[1]; 60 mg (n = 3), any grade", "value": "1 (33.3) n (%)"}, {"measurement": "Anemia, treatment‐related TEAE", "setting": "[1]; 100 mg (n = 3), any grade", "value": "1 (33.3) n (%)"}, {"measurement": "Blood ALP increased, treatment‐related TEAE", "setting": "[1]; 100 mg (n = 3), any grade", "value": "1 (33.3) n (%)"}, {"measurement": "Blood creatinine increased, treatment‐related TEAE", "setting": "[1]; 100 mg (n = 3), any grade", "value": "1 (33.3) n (%)"}, {"measurement": "Hyperphosphatemia, treatment‐related TEAE", "setting": "[1]; 100 mg (n = 3), any grade", "value": "3 (100.0) n (%)"}, {"measurement": "Lipase increased, treatment‐related TEAE", "setting": "[1]; 100 mg (n = 3), any grade", "value": "1 (33.3) n (%)"}, {"measurement": "Nausea, treatment‐related TEAE", "setting": "[1]; 100 mg (n = 3), any grade", "value": "1 (33.3) n (%)"}, {"measurement": "Retinal detachment, treatment‐related TEAE", "setting": "[1]; 100 mg (n = 3), any grade", "value": "2 (66.7) n (%)"}, {"measurement": "ALT increased, treatment‐related TEAE", "setting": "[1]; 140 mg (n = 3), any grade", "value": "3 (100.0) n (%)"}, {"measurement": "AST increased, treatment‐related TEAE", "setting": "[1]; 140 mg (n = 3), any grade", "value": "2 (66.7) n (%)"}, {"measurement": "Anemia, treatment‐related TEAE", "setting": "[1]; 140 mg (n = 3), any grade", "value": "1 (33.3) n (%)"}, {"measurement": "Blood ALP increased, treatment‐related TEAE", "setting": "[1]; 140 mg (n = 3), any grade", "value": "2 (66.7) n (%)"}, {"measurement": "Blood creatinine increased, treatment‐related TEAE", "setting": "[1]; 140 mg (n = 3), any grade", "value": "3 (100.0) n (%)"}, {"measurement": "Diarrhea, treatment‐related TEAE", "setting": "[1]; 140 mg (n = 3), any grade", "value": "1 (33.3) n (%)"}, {"measurement": "Dysgeusia, treatment‐related TEAE", "setting": "[1]; 140 mg (n = 3), any grade", "value": "2 (66.7) n (%)"}, {"measurement": "Hyperphosphatemia, treatment‐related TEAE", "setting": "[1]; 140 mg (n = 3), any grade", "value": "3 (100.0) n (%)"}, {"measurement": "Lipase increased, treatment‐related TEAE", "setting": "[1]; 140 mg (n = 3), any grade", "value": "1 (33.3) n (%)"}, {"measurement": "Nausea, treatment‐related TEAE", "setting": "[1]; 140 mg (n = 3), any grade", "value": "1 (33.3) n (%)"}, {"measurement": "PPE syndrome, treatment‐related TEAE", "setting": "[1]; 140 mg (n = 3), any grade", "value": "1 (33.3) n (%)"}, {"measurement": "Retinal detachment, treatment‐related TEAE", "setting": "[1]; 140 mg (n = 3), any grade", "value": "1 (33.3) n (%)"}, {"measurement": "Vomiting, treatment‐related TEAE", "setting": "[1]; 140 mg (n = 3), any grade", "value": "1 (33.3) n (%)"}, {"measurement": "ALT increased, treatment‐related TEAE", "setting": "[1]; 180 mg (n = 3), any grade", "value": "2 (66.7) n (%)"}, {"measurement": "AST increased, treatment‐related TEAE", "setting": "[1]; 180 mg (n = 3), any grade", "value": "2 (66.7) n (%)"}, {"measurement": "Blood creatinine increased, treatment‐related TEAE", "setting": "[1]; 180 mg (n = 3), any grade", "value": "1 (33.3) n (%)"}, {"measurement": "Diarrhea, treatment‐related TEAE", "setting": "[1]; 180 mg (n = 3), any grade", "value": "3 (100.0) n (%)"}, {"measurement": "Dysgeusia, treatment‐related TEAE", "setting": "[1]; 180 mg (n = 3), any grade", "value": "1 (33.3) n (%)"}, {"measurement": "Hyperphosphatemia, treatment‐related TEAE", "setting": "[1]; 180 mg (n = 3), any grade", "value": "3 (100.0) n (%)"}, {"measurement": "Lipase increased, treatment‐related TEAE", "setting": "[1]; 180 mg (n = 3), any grade", "value": "1 (33.3) n (%)"}, {"measurement": "Nausea, treatment‐related TEAE", "setting": "[1]; 180 mg (n = 3), any grade", "value": "1 (33.3) n (%)"}, {"measurement": "PPE syndrome, treatment‐related TEAE", "setting": "[1]; 180 mg (n = 3), any grade", "value": "2 (66.7) n (%)"}, {"measurement": "Vomiting, treatment‐related TEAE", "setting": "[1]; 180 mg (n = 3), any grade", "value": "1 (33.3) n (%)"}, {"measurement": "ALT increased, treatment‐related TEAE", "setting": "[1]; 180 mg (n = 3), ≥Grade 3", "value": "2 (66.7) n (%)"}, {"measurement": "AST increased, treatment‐related TEAE", "setting": "[1]; 180 mg (n = 3), ≥Grade 3", "value": "1 (33.3) n (%)"}, {"measurement": "Vomiting, treatment‐related TEAE", "setting": "[1]; 180 mg (n = 3), ≥Grade 3", "value": "1 (33.3) n (%)"}, {"measurement": "Blood creatinine increased, treatment‐related TEAE", "setting": "[1]; 1‐30 mg (n = 12), any grade", "value": "2 (16.7) n (%)"}, {"measurement": "Lipase increased, treatment‐related TEAE", "setting": "[1]; 1‐30 mg (n = 12), any grade", "value": "1 (8.3) n (%)"}, {"measurement": "Nausea, treatment‐related TEAE", "setting": "[1]; 1‐30 mg (n = 12), any grade", "value": "1 (8.3) n (%)"}, {"measurement": "Recommended dose for Part 2 (expansion part)", "setting": "[1]; QD", "value": 140, "unit": "mg"}, {"measurement": "ALT increased, treatment‐related TEAE", "setting": "[1]; Total (N = 24), any grade", "value": "6 (25.0) n (%)"}, {"measurement": "AST increased, treatment‐related TEAE", "setting": "[1]; Total (N = 24), any grade", "value": "4 (16.7) n (%)"}, {"measurement": "Anemia, treatment‐related TEAE", "setting": "[1]; Total (N = 24), any grade", "value": "3 (12.5) n (%)"}, {"measurement": "Blood ALP increased, treatment‐related TEAE", "setting": "[1]; Total (N = 24), any grade", "value": "3 (12.5) n (%)"}, {"measurement": "Blood creatinine increased, treatment‐related TEAE", "setting": "[1]; Total (N = 24), any grade", "value": "9 (37.5) n (%)"}, {"measurement": "Diarrhea, treatment‐related TEAE", "setting": "[1]; Total (N = 24), any grade", "value": "6 (25.0) n (%)"}, {"measurement": "Dysgeusia, treatment‐related TEAE", "setting": "[1]; Total (N = 24), any grade", "value": "3 (12.5) n (%)"}, {"measurement": "Hyperphosphatemia, treatment‐related TEAE", "setting": "[1]; Total (N = 24), any grade", "value": "9 (37.5) n (%)"}, {"measurement": "Lipase increased, treatment‐related TEAE", "setting": "[1]; Total (N = 24), any grade", "value": "5 (20.8) n (%)"}, {"measurement": "Nausea, treatment‐related TEAE", "setting": "[1]; Total (N = 24), any grade", "value": "5 (20.8) n (%)"}, {"measurement": "PPE syndrome, treatment‐related TEAE", "setting": "[1]; Total (N = 24), any grade", "value": "4 (16.7) n (%)"}, {"measurement": "Retinal detachment, treatment‐related TEAE", "setting": "[1]; Total (N = 24), any grade", "value": "3 (12.5) n (%)"}, {"measurement": "Vomiting, treatment‐related TEAE", "setting": "[1]; Total (N = 24), any grade", "value": "3 (12.5) n (%)"}, {"measurement": "ALT increased, treatment‐related TEAE", "setting": "[1]; Total (N = 24), ≥Grade 3", "value": "2 (8.3) n (%)"}, {"measurement": "AST increased, treatment‐related TEAE", "setting": "[1]; Total (N = 24), ≥Grade 3", "value": "1 (4.2) n (%)"}, {"measurement": "Vomiting, treatment‐related TEAE", "setting": "[1]; Total (N = 24), ≥Grade 3", "value": "1 (4.2) n (%)"}, {"measurement": "Maximum tolerated dose (MTD)", "setting": "[1]; daily oral dose of 1‐180 mg", "value": "not reached"}, {"measurement": "Drug‐related deaths", "setting": "[1]; in vivo", "value": "No drug‐related deaths were reported"}, {"measurement": "Number of AE of hyperphosphatemia", "setting": "[1]; in vivo", "value": "nine"}, {"measurement": "Number of AE of retinal detachment", "setting": "[1]; in vivo", "value": "three"}, {"measurement": "SAE considered related to the study drug", "setting": "[1]; in vivo", "value": "None"}, {"measurement": "TEAE leading to discontinuation of the study drug", "setting": "[1]; in vivo", "value": "no TEAE led to discontinuation"}, {"measurement": "TEAE leading to dose reduction: PPE syndrome", "setting": "[1]; in vivo", "value": 2, "unit": "n"}, {"measurement": "TEAE leading to dose reduction: increased ALT", "setting": "[1]; in vivo", "value": 2, "unit": "n"}, {"measurement": "TEAE leading to dose reduction: increased AST", "setting": "[1]; in vivo", "value": 1, "unit": "n"}, {"measurement": "TEAE‐related dose interruption: anorexia", "setting": "[1]; in vivo", "value": 2, "unit": "n"}, {"measurement": "TEAE‐related dose interruption: decreased neutrophil count", "setting": "[1]; in vivo", "value": 1, "unit": "n"}, {"measurement": "TEAE‐related dose interruption: nasopharyngitis", "setting": "[1]; in vivo", "value": 1, "unit": "n"}, {"measurement": "TEAE‐related dose interruption: nausea", "setting": "[1]; in vivo", "value": 3, "unit": "n"}, {"measurement": "TEAE‐related dose interruption: vomiting", "setting": "[1]; in vivo", "value": 2, "unit": "n"}, {"measurement": "Number of patients with SAE", "setting": "[1]; of 24 patients treated", "value": "three"}, {"measurement": "Survival effect", "setting": "[2]", "value": "significantly prolonged survival effect"}, {"measurement": "Antitumor activity in cholangiocarcinoma with FGFR2 fusion", "setting": "advanced solid tumors; 30‐mg cohort", "value": "did not show potent antitumor activity"}, {"measurement": "Reduction in diameter of the target lesion", "setting": "advanced solid tumors; 180‐mg cohort, gastric cancer with FGFR2 amplification, cycle 3 day 1, from 38 to 11 mm", "value": 71, "unit": "%"}]}
